Results on one molecule are retold here after ChEMBL document CHEMBL1800016, “Novel thiazolidinedione derivatives with anti-obesity effects: dual action as PTP1B inhibitors and PPAR-γ activators” (Bioorg Med Chem Lett, 2010).

Data set [1] addresses T1, Tyrosine-protein phosphatase non-receptor type 1 (Homo sapiens) (UniProt P18031).
T1 sequence (whole entry): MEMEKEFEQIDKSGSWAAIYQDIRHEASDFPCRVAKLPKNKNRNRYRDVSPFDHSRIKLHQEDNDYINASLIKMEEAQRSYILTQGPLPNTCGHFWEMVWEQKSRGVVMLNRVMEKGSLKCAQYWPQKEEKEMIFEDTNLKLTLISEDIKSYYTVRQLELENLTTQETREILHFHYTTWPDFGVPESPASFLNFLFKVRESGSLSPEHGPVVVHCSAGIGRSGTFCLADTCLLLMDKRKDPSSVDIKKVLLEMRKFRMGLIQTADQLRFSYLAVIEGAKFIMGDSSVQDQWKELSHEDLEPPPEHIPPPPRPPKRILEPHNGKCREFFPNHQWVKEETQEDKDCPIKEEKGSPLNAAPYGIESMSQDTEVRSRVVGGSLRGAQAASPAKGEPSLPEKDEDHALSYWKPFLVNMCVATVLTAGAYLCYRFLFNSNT
Briefly: Mixed type inhibition of PTP1B expressed in Escherichia coli.

The test system of data set [2] is Mus musculus. Briefly: Antidiabetic activity in high fat diet-fed diabetic C57BL/6J Jms Slc mouse model assessed as normalization of fasting blood glucose level at 2.6 mg/day administered with food for 4 weeks measured 90 mins after last dose by glucose tolerance test in presence of glucose. It counts as functional, organism-based. In short, it runs like this: (§1)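 Mice were male C57BL/6J Jms Slc, 5 wk old after 1 wk acclimatization. They were fed a 45%-fat HFD for 8 wk, then HFD with compound mixed in (1.0 g/kg diet, about 2.6 mg/day/mouse, 78 mg/day/kg) for 4 wk. Each mouse was fasted 6 h from the start of the light cycle and fasting glucose was measured. Glucose 1.0 g/kg was then given i.p., with readings at 60 and 90 min.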

Data set [3] concerns Mus musculus. The data set can be described thus: Antidiabetic activity in high fat diet-fed diabetic C57BL/6J Jms Slc mouse model assessed as normalization of blood glucose level at 2.6 mg/day administered with food for 4 weeks measured 90 mins after last dose by glucose tolerance test. It counts as functional, organism-based. Put shortly:
as §1

In data set [4] the target is T2, Tyrosine-protein phosphatase non-receptor type 1 (Homo sapiens, UniProt P18031).
T2 sequence (P18031 whole entry): T1 sequence (whole entry)
The data set can be described thus: Inhibition of PTP1B expressed in Escherichia coli assessed as p-nitrophenol release from pNPP substrate preincubated for 10 mins. Put shortly: (§2)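 IC50 values against the PTP panel, with enzymes prepared as described in the supplementary material. Values are means ± SD of two or more experiments.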

In data set [5] the target is T3, Peroxisome proliferator-activated receptor gamma (Homo sapiens) (UniProt P37231).
T3 sequence (whole entry): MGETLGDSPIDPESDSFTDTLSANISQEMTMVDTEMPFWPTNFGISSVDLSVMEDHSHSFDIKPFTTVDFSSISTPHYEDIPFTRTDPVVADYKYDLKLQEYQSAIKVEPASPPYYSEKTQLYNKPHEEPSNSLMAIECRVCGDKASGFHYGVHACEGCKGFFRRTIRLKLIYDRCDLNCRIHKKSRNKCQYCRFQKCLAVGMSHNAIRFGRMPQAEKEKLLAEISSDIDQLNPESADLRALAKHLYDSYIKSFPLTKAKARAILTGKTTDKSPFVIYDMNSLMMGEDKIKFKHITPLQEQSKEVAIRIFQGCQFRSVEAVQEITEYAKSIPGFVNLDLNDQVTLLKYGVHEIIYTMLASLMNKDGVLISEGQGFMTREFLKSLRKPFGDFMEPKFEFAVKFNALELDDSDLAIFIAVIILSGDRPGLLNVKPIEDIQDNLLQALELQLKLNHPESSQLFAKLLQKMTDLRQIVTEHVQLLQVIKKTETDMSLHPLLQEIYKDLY
Briefly: Agonist activity at PPARgamma expressed in HepG2 cells co-expressing PPRE assessed as concentration required for maximal activation after 24 hrs by luciferase reporter gene assay. In kind it is functional, cell-based. For orientation: In a reporter assay the amount or activity of a reporter protein is the signal.

The target of data set [6] is T4, Tyrosine-protein phosphatase 1 (Saccharomyces cerevisiae S288c, UniProt P25044).
T4 sequence (P25044 whole entry): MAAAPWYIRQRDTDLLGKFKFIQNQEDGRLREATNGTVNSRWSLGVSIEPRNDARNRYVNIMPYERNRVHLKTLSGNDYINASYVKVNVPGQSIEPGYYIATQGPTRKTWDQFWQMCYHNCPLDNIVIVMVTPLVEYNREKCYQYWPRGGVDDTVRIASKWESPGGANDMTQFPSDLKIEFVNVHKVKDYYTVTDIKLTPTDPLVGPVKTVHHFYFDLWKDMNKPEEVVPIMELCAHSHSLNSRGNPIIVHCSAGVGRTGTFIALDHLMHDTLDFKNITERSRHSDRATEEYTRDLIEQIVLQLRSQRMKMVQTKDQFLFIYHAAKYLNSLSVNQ
Briefly: Inhibition of yeast PTP1 expressed in Escherichia coli assessed as p-nitrophenol release from pNPP substrate preincubated for 10 mins. Put shortly:
as §2

The target in data set [7] is T5, Peroxisome proliferator-activated receptor gamma (Homo sapiens, UniProt P37231).
T5 sequence (P37231 whole entry): T3 sequence (whole entry)
Briefly: Agonist activity at PPARgamma expressed in HepG2 cells co-expressing PPRE assessed as transcriptional activation after 24 hrs by luciferase reporter gene assay. It counts as functional, cell-based. Put shortly: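 HepG2 cells were transfected with a PPRE-driven luciferase reporter plus CMV-βGal. The basic luciferase reporter without a PPRE site served as the negative control. Compounds were added 6 h after transfection. Cells were lysed 24 h later. Luciferase activity was read on a luminometer and normalized to β-galactosidase for transfection efficiency. Two independent experiments; error as SEM.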

The test system of data set [8] is Mus musculus. The data set can be described thus: Antidiabetic activity in high fat diet-fed diabetic C57BL/6J Jms Slc mouse model assessed as normalization of fasting blood glucose level at 2.6 mg/day administered with food for 4 weeks measured 60 mins after last dose by glucose tolerance test in presence of glucose. In kind it is functional, organism-based. In short, it runs like this:
as §1

Data set [9] concerns Mus musculus. The data set can be described thus: Antiobesity activity in high fat diet-fed diabetic C57BL/6J Jms Slc mouse model assessed as reduction in body weight at 2.6 mg/day administered with food for 4 weeks. In kind it is functional. In short, it runs like this:
(§3)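 DIO male C57BL/6J Jms Slc mice were fed a 45%-fat HFD for 8 wk, then HFD with 0.1% w/w compound in feed (about 2.6 mg/day/mouse) for 4 wk. A 10%-fat LFD lean group ran throughout. Measures were weight gain, feed efficiency (weight gain/kcal ×100), and epididymal and retroperitoneal fat pad weights. n = 8/group; mean ± SEM; one-way ANOVA.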

Data set [10] deals with Mus musculus. The data set can be described thus: Antidiabetic activity in high fat diet-fed diabetic C57BL/6J Jms Slc mouse model assessed as normalization of fasting blood glucose level measured after 6 hrs of fasting at 2.6 mg/day administered with food for 4 weeks measured 90 mins after last dose by glucose tolerance test. It counts as functional, organism-based. In short, it runs like this: as §1

The subject of data set [11] is Mus musculus. The data set can be described thus: Toxicity in high fat diet-fed diabetic C57BL/6J Jms Slc mouse model assessed as change in weight of kidney at 2.6 mg/day administered with food for 4 weeks. In kind it is organism-based. To be noted: in vivo, po, 672 h. In short, it runs like this: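 At the end of the 4 wk in-feed dosing (about 2.6 mg/day/mouse in HFD), liver, kidney and lung weights were compared across the lean LFD, HFD control and treated groups.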

Data set [12] can be described thus: Selectivity ratio of IC50 for TC-PTP to IC50 for PTP1B.
For data set [13], the system named is Mus musculus. Briefly: Antiobesity activity in high fat diet-fed diabetic C57BL/6J Jms Slc mouse model assessed as decrease in retroperitoneal fat at 2.6 mg/day administered with food for 4 weeks. In kind it is functional. In short, it runs like this: as §3
Data set [14] relates to Mus musculus. The data set can be described thus: Antidiabetic activity in high fat diet-fed diabetic C57BL/6J Jms Slc mouse model assessed as normalization of blood glucose level at 2.6 mg/day administered with food for 4 weeks measured 60 mins after last dose by glucose tolerance test. In kind it is functional, organism-based. In short, it runs like this: as §1

For orientation: IC50 means the midpoint of a concentration-inhibition curve. What is called EC50 is the concentration that produces a half-maximal response.

Activity calls are given as the source filed them. No cut-off for these calls is given here. A value given as a limit tells only on which side of the number the result lay.

For the molecule `Cc1ccc(S(=O)(=O)Oc2cc(OCc3ccc(C(F)(F)F)cc3)c(/C=C3\SC(=O)NC3=O)cc2Br)cc1`, the inhibition entry in [1] is “Active”. Besides, the result in data set [2], in data set [8] and in [10] was inactive. In addition, the outcome in data set [3] and in [14] was Active. Also, the IC50 worked out at 1.3 µM in data set [4] and 12 µM in data set [6]. For the same molecule, the Activity in data set [5] is 1.5 µM; in [9], 2 g; in data set [11] it was “Non-toxic”; in data set [13] it was 0.43 g. The EC50 in data set [7] was found to be 0.34 µM. In data set [12], the Ratio IC50 is over 10.
